ChEMBL document CHEMBL1156870, “De novo design of a picomolar nonbasic 5-HT(1B) receptor antagonist” (J Med Chem, 2010)
Calls of active or inactive are those of the source. The calls are words filed in the database; no cut-off is given here.

Experiments:
[1] = biological target: T1, 5-hydroxytryptamine receptor 1B (Homo sapiens, UniProt P28222); assay: Binding affinity to 5HT1B receptor expressed in CHO cells; type: cell-based
Outline: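 Frozen membranes from stably transfected CHO cells expressing 5-HT1B, 10 μg/well. Buffer: 50 mM Tris-HCl, 4 mM MgCl2, 4 mM CaCl2, 1 mM EDTA, pH 7.4. [3H]GR125743 at 0.5 nM final; nonspecific binding defined with 1 μM AZD1134. 11-point dilutions, 10 μM to 170 pM final. 1 h at room temperature, then WGA yttrium silicate SPA beads for 30 min. IC50 and Ki derived with Kenakin correction for ligand depletion.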

[2] = system: in vitro phospholipidosis assay (no protein target); assay: in vitro; details: human
[3] = biological target: T1, 5-hydroxytryptamine receptor 1B; assay: Antagonist activity at 5HT1B receptor expressed in CHO cells by [35S]GTPgammaS assay; type: functional, cell-based; set-up: concentration or dose not given beside the values
[4] = biological target: 5-hydroxytryptamine receptor 2B (Homo sapiens) (UniProt P41595); assay: Inhibition of human 5HT2B receptor at 10 uM
Outline: (§1)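 Radioligand binding assays from an outside panel of 100 targets, single concentration 10 μM, reported as % effect. Receptor species: human for 5-HT1A, 5-HT2A and 5-HT2B; guinea pig for 5-HT4.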

[5] = biological target: 5-hydroxytryptamine receptor 4 (Cavia porcellus) (UniProt O70528); assay: Inhibition of guinea pig 5HT4 receptor at 10 uM; outline: as §1
Cavia porcellus = assay: Reversal of NXY041-induced hypothermia in sc dosed guinea pig; type: functional, organism-based
[6] = biological target: T2, 5-hydroxytryptamine receptor 1A (Homo sapiens) (UniProt P08908); assay: Inhibition of human 5HT1A receptor at 10 uM; outline: as §1
T2 sequence (whole entry): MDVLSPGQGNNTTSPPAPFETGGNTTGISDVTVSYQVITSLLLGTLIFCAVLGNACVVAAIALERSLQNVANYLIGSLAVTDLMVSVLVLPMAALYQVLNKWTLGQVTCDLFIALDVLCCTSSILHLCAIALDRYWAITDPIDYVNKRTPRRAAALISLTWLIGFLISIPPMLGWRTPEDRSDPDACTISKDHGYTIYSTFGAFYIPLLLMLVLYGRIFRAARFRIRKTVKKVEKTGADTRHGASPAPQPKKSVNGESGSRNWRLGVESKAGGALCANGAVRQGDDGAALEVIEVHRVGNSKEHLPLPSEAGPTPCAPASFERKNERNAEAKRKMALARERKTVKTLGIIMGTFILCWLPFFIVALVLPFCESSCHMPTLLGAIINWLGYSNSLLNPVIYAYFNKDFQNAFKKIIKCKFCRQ

[7] = biological target: 5-hydroxytryptamine receptor 2A (Homo sapiens) (UniProt P28223); assay: Inhibition of human 5HT2A receptor at 10 uM; outline: as §1
Chain of 5-hydroxytryptamine receptor 2A (Homo sapiens) (P28223 whole entry): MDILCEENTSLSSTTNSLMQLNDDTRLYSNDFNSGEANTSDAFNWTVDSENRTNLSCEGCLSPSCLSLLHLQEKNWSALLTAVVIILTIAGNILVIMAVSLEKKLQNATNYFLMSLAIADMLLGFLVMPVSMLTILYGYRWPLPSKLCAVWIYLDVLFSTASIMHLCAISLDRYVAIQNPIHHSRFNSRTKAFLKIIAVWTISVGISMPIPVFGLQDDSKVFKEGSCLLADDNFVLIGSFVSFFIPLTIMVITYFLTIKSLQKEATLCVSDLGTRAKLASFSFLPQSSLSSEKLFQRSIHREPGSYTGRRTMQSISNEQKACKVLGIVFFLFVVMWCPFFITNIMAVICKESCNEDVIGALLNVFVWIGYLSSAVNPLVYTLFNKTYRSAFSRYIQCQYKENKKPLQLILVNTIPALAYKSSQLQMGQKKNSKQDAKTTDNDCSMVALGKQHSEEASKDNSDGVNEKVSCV

T1 sequence (P28222 whole entry): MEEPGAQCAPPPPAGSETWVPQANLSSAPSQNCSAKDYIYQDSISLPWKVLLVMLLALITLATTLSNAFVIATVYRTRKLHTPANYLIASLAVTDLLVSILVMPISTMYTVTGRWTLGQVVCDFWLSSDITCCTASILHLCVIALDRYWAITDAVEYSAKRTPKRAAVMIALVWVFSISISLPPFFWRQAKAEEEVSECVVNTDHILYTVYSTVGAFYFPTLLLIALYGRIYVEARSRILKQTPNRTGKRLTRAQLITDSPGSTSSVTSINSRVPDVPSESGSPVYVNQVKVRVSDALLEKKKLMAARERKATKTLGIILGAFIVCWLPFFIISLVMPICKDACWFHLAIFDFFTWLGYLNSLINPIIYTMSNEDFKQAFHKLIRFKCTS
Chain of 5-hydroxytryptamine receptor 4 (Cavia porcellus) (O70528 whole entry): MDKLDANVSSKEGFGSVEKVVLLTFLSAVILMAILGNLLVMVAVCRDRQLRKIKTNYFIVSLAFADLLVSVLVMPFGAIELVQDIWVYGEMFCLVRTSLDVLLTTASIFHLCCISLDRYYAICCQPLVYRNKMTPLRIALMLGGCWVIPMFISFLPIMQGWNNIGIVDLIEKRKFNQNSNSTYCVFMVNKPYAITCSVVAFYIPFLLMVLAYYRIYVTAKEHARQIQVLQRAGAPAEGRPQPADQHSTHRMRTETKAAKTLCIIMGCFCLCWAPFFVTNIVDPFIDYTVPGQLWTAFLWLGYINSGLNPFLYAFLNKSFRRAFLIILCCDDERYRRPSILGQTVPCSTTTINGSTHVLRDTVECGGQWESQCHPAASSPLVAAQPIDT
Chain of 5-hydroxytryptamine receptor 2B (Homo sapiens) (P41595 whole entry): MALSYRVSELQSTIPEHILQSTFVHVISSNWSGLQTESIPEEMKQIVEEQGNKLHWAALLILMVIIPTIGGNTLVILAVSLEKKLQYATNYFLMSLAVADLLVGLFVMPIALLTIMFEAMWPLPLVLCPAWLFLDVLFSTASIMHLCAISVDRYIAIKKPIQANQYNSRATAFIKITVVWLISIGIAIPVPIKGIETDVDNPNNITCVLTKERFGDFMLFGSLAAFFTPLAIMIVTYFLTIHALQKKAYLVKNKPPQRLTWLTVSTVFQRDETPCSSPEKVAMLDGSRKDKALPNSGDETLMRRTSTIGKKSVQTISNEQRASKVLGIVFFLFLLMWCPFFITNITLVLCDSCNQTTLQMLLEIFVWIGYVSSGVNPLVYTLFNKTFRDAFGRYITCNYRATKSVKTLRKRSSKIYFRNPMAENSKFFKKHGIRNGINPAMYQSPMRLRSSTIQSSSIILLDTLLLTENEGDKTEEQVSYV

| Ki [1] [nM] | Activity [3] [%] | SMILES | other results |
| --- | --- | --- | --- |
| 9.3 | – | Cc1n[nH]c(C)c1-c1ccc(C)c2c(O)cc(C(=O)Nc3ccc(N4CCOCC4)cc3)nc12 | inhibition at 300 µM [2]: 12% |
| 1.7 | 150 | CCC(=O)N1CCN(c2ccc(NC(=O)c3cc(=O)c4cc(F)cc(N5CCN(C)CC5)c4o3)cc2)CC1 | – |
| 0.43 | 90 | COC1(c2ccc(NC(=O)c3cc(=O)c4cc(F)cc(-c5c(C)nn(C)c5C)c4o3)cn2)CCOCC1 | inhibition [4]: 4%; inhibition [5]: 30%; Activity (Cavia porcellus): Active; inhibition [6]: -8%; inhibition [7]: -5% |
| – | 33 | Cc1n[nH]c(C)c1-c1ccc(C)c2c(=O)cc(C(=O)Nc3ccc(N4CCOCC4)cc3)[nH]c12 | – |
| 0.96 | 62 | COC1(c2ccc(NC(=O)C3CCc4cc(F)cc(-c5c(C)nn(C)c5C)c4O3)cn2)CCOCC1 (stereo unspecified) | – |
| 12 | 120 | COc1cc2c(c(N3CCN(C)CC3)c1)O[C@@H](C(=O)Nc1ccc(N3CCOCC3)cc1)CC2 | – |
